Laboratory results reported in publication PMC4203308 (Biomacromolecules, 2013).
In brackets after ≈: the same amount, converted by molar mass. Several values for one entry are separate records, joined by “and”; a condition that tells them apart may be missing. Identical values can stand only once. Where no end group is shown, it is not given here.

Columns and labels:
S. aureus (29213) = assay: microbe, parasite or virus in culture; assay type: cell-based, Staphylococcus aureus; details: for Antimicrobial activity (MIC): 29213, 20 h
S. Epidermidis (35984) = assay: microbe, parasite or virus in culture; assay type: cell-based; details: for Antimicrobial activity (MIC): 35984, 20 h
S aureus (25923) = assay: microbe, parasite or virus in culture; assay type: cell-based, Staphylococcus aureus; details: for Antimicrobial activity (MIC): 25923, 20 h
in vitro [1] = assay type: cell-based; details: human
in vitro [2] = assay type: in vitro ADME
Peptide aggregation = assay type: physicochemical
[3] = tested on: Staphylococcus aureus (ATCC 25923); assay: Co-culture of bacteria and mammalian cells: effect on bacteria; assay type: cell-based; details: A549 monolayer + S. aureus (25923), 20 µM peptide, 6 hours
[4] = tested on: human lung carcinoma A549 cells; assay: Kinetics of peptide-induced cell membrane damage, LIVE/DEAD kit; assay type: cell-based; details: LIVE/DEAD dye staining, 120 minutes of incubation
How it was run: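 A549 cells (freshly trypsinized) seeded at 2 × 10⁴ cells/well in collagen-coated glass chambers, grown overnight in F12K/10% FBS at 37 °C, 5% CO₂. Cells were PBS-washed three times and stained with LIVE/DEAD for 15 min. Test compound was added at a final 10 µM, and confocal images were taken over time (ex 488 nm; em 505–530 nm live, 560 nm dead). Membrane integrity was taken as % green of total green+red pixels.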

[5] = Staphylococcus aureus, 20 h, read-out: Antimicrobial activity (MIC)

Molecule | MIC (S. aureus (29213); [5]) | MIC (S. Epidermidis (35984); Staphylococcus epidermidis, 20 h, read-out: Antimicrobial activity (MIC)) | MIC (S aureus (25923); [5]) | Antimicrobial activity (MIC) (S. aureus (29213)) | Antimicrobial activity (MIC) (S. Epidermidis (35984)) | IC50 at 2 h (in vitro [1]) | Antimicrobial activity (MIC) (S aureus (25923)) | estimated half-life in human sera (in vitro [2]) | remaining at 5 h, 10 µM (in vitro [2]; human, serum) | Size of peptide aggregates (Nanosizer) (Peptide aggregation; PBS pH 7.4, 37 °C, long (> 4–6 hours / overnight) incubation, Zeta nanosizer) | Aggregate formation at acidic pH (in words) (Peptide aggregation; acidic pH, even very high peptide concentrations and long incubation) | Fraction of peptide in solution existing as aggregates (Peptide aggregation; after overnight incubation, PBS pH 7.4, DLS and congo red) | Time for aggregates to dissolve completely at pH 5.5 (Peptide aggregation; solution pH adjusted from physiological pH to pH=5.5 with HCl) | Effect on S. aureus in co-culture (in words) [3] | Cell lysis reached [4]
CC1(C)S[C@@H]2[C@H](NC(=O)Cc3ccccc3)C(=O)N2[C@H]1C(=O)O [Penicillin G] | 16 µg/mL (≈ 47.8 µM) | 4 µg/mL (≈ 12 µM) | 1 µg/mL (≈ 2.99 µM) |  |  |  |  |  |  |  |  |  |  |  | 
FLGALFKALSKLL [PTP-7] |  |  |  | 8 µg/mL | 8 µg/mL | 9 µM | 4 µg/mL |  |  |  |  |  |  |  | 
FLGALFRALSRLL [CL-1] |  |  |  | 8 µg/mL | 4 µg/mL |  | 8 µg/mL | 8 to 9 h | > 95% | > 2.0 µm and 2.5 µm | unable to form aggregates at acidic pH | 90–95% and ~95% | < 30 minutes | only S. aureus were selectively killed | < 100%
